# Hits are enriched below; roughly 1.1% of the tested compounds scored in any of these assays.
# FXIIa inh 1536 = human FXIIa protease inhibitors, primary screen, biochemical, 1536-well; Coagulation factor XII (Homo sapiens), P00748; purified FXIIa, Boc-QGR-AMC fluorogenic substrate, 2 h; inhibition, % at 5 µM; 220,000 tested, 0.3% active; in the data active = inhibition above about 40%;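 note: 0% = enzyme with no compound and 100% = blank without enzyme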
# hK5 inh = human KLK5 protease inhibitors, primary screen, biochemical, 1536-well. inhibition, % at 5 µM. 210,000 tested, 0.59% active. recombinant hK5, fluorogenic AMC substrate cleavage. Kallikrein-5 (Homo sapiens), Q9Y337;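 active = inhibition of 40% or more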;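 note: 0% = enzyme controls without compound and 100% = no-enzyme blanks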
# TbHK1 inh = Trypanosoma brucei hexokinase 1 inhibitors, primary screen, biochemical, G6PDH-coupled NADH absorbance, MLSCN library; inhibition, % at 10 µM; AID 1430, 2008; 220,000 tested, 0.11% active; recombinant TbHK1, G6PDH-coupled NADH A340;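 active = inhibition of 50% or more in the single-dose primary screen; inactive = inhibition below 50%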
# FXIa inh = human FXIa protease inhibitors, primary screen, biochemical, 1536-well; Coagulation factor XI (Homo sapiens), P03951; purified FXIa, Boc-Glu-Ala-Arg-AMC fluorogenic substrate; inhibition, % at 5 µM; 220,000 tested, 0.14% active;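 active = inhibition of at least 40%; inactive = inhibition below 40%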;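 note: fluorescence of freed AMC excited at 355 nm; 0% = enzyme without compound and 100% = no enzyme blank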
# Target sequence (P03951 19-387 limits assumed): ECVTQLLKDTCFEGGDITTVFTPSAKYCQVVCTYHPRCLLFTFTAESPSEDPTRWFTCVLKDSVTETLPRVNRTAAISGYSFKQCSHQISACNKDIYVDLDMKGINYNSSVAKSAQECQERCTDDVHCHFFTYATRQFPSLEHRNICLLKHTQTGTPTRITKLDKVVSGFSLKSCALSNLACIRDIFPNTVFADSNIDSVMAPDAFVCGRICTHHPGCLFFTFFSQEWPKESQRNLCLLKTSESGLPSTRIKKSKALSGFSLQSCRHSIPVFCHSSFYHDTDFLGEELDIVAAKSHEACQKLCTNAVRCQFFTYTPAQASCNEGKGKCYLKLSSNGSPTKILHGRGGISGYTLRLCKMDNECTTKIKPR
# Target sequence (P03951 388-625 limits assumed): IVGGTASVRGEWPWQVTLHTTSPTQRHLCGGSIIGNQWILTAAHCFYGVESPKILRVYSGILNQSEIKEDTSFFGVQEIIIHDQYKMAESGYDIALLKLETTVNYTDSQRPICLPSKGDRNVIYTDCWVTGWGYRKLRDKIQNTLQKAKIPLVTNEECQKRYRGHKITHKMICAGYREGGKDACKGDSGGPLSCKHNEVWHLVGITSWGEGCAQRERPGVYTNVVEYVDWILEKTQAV
# Thrombin inh = human alpha-thrombin inhibitors, primary screen, counter-screen for coagulation protease inhibitor project, biochemical, 1536-well, fluorogenic AMC substrate. Boc-VPR-AMC fluorogenic substrate cleavage. inhibition, % at 5 µM. 220,000 tested, 0.26% active. AID 1046, 2008;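 active = inhibition at or above 40%; inactive = inhibition below 40%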;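 note: 0% = enzyme with no compound and 100% = wells without enzyme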
#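 Material: human alpha-thrombin protein. Incubation: reaction at ambient temperature. Technique: fluorescence of released AMC, ex 355 nm, em 460 nm. Control set: no-compound enzyme wells and no-enzyme blanks. Also added: Boc-VPR-AMC substrate, 15 µM final. Buffer or medium: pH 7.5 Tris (50 mM) with NaCl 150 mM, Tween 20 0.05%.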
# G6PDH ctr = Leuconostoc G6PDH inhibition, confirmation, counter-screen for TbHK1 inhibitor project, biochemical, DPI cherry-picked compounds, single concentration; shares compounds with TbHK1 inh; purified G6PDH, NADH absorbance, 1 h; inhibition, % at 10 µM; 210 tested, 7% active; AID 2516, 2010;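 active = at least 50% inhibition in the glucose-6-phosphate dehydrogenase coupled counterscreen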
# TbHK1 rescreen = TbHK1 inhibitor retest, confirmation, biochemical, DPI cherry-picked primary actives; 210 tested, 10% active; inhibition, % at 10 µM; AID 2560, 2010; shares compounds with TbHK1 inh; recombinant TbHK1, G6PDH-coupled NADH A340 absorbance;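 active = inhibition of at least 50% in both of the two screening runs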;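 note: 0% and 100% set by the maximum and minimum signal control wells on each plate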
# Numbers without * were called inactive; . = not tested or not shown.
SMILES,FXIIa inh 1536,hK5 inh,TbHK1 inh,FXIa inh,Thrombin inh,others
CC(=NCCO)c1c(O)n(C2CCCCC2)c(=O)[nH]c1=O,21,-23,1,3,3,
O=C(C1CC(c2ccc(Cl)c(Cl)c2)=NO1)N1CCC2(CC1)OCCO2 (stereo not given),48*,6,-2,2,7,
CC(C)n1cc(C(=O)N(CC(=O)NC(C)(C)C)Cc2ccccc2)cn1,7,-5,3,23,-1,
OC1(c2ccccc2F)CC2CCC(C1)N2CCN1CCOCC1 (stereo not given),-162,55*,10,33,23,
COc1ccc(C(=O)CN2CCOCC2)cc1F,-7,7,-2,6,-2,
O=C1NC(=O)N(Cc2ccc(F)cc2)C(=O)/C1=C/c1cccs1,1,-16,-2,-6,1,
CCC(=NCc1cc(OC)cc(OC)c1)c1c(O)[nH]c(=O)[nH]c1=O,7,-2,-11,-1,-3,
COc1cc2c(cc1/C=C/[N+](=O)[O-])OCO2,39,40*,7,42*,16,
O=P(C(c1c[nH]c2ccccc12)N1CCOCC1)(N1CCOCC1)N1CCOCC1 (stereo not given),6,43*,-3,-4,1,
CCOP(=O)(OCC)C(O)c1ccc(N(C)C)cc1 (stereo not given),10,-1,-4,0,2,
CC1CCCN(CC(=O)N2CCCc3ccccc32)C1 (stereo not given),19,87*,0,2,28,
CNC(=O)Oc1cccc2ccccc12,28,42*,-2,18,22,
COC(=O)c1ccccc1-n1c(C)nc2ccccc2c1=O,17,82*,3,3,28,
OCC#CC[N+]1(CC#Cc2ccccc2)CCOCC1,30,78*,2,33,36,
CN(C(=O)Oc1cccc2cccnc12)c1ccccc1,44*,22,2,14,16,
CCc1c(C)nc(N)nc1N1N=C1SCC#N,58*,7,-3,32,0,
CCc1ccc(OCC(=O)N2CCN(Cc3ccc4c(c3)OCO4)CC2)cc1,9,13,4,-5,-3,
CCN1C(=O)/C(=C/c2ccc3c(c2)CCN3CCCCl)C(=O)NC1=S,1,-60,10,-1,-1,
O=c1[nH]c(O)c(N=Nc2ccc(SC(F)F)cc2)c(=O)[nH]1,8,0,-11,-7,1,
O=C1NC(=S)N(C2CC2)C(=O)/C1=C/c1ccc2c(c1)CCN2CCCCl,43*,21,3,15,25,
O=P(CCl)(Nc1ccccc1)C(Cl)(Cl)Cl (stereo not given),2,-3,5,-3,-2,
Cc1cc(N2CCCC2)ccc1C=C(C#N)C#N,36,48*,10,31,-9,
Cc1ccc2c(c1)C1CN(C)CCC1N2C(=O)c1cn(-c2ccccc2)nc1-c1ccccc1 (stereo not given),8,-5,-3,-6,80*,
CCC(=O)c1c(O)n(C2CCCCCC2)c(=O)[nH]c1=O,20,46*,11,-3,24,
CN1C(=O)C(Cc2cccs2)C(=O)N(C)C1=O,16,-19,-1,4,5,
SMILES,FXIIa inh 1536,hK5 inh,TbHK1 inh,FXIa inh,Thrombin inh,others
O=c1c2ccccc2[se]n1-c1ccccc1,3,-13,91*,-5,-3,G6PDH ctr=2;TbHK1 rescreen=90*
Cc1ccc(C2C(S(C)(=O)=O)=C(O)C(=O)N2c2ccccc2)cc1 (stereo not given) (tested in a mixture with another compound),17,44*,0,2,0,
O=C1NC(=O)N(c2ccc(Cl)cc2)C(=O)/C1=C\c1ccc(Sc2nc3ccccc3[nH]2)o1,14,-31,19,7,1,
O=C(C[N+]12CCN(CC1)CC2)NCCc1ccc(Cl)cc1Cl,3,-2,-5,4,.,
c1ccc(-c2[nH]c[n+](CC3CO3)c2-c2ccccc2)cc1 (stereo not given),10,-17,69*,-1,-8,
O=c1c2ccccc2nc(-c2ccccc2)n1-c1ccccc1,10,0,-11,0,-2,
Cc1cc(N2CCCCC2)ccc1C=C1C(=O)N(C)C(=S)N(C)C1=O,28,-21,-14,23,4,
Cc1nc2ccccc2n1C1CCN(Cc2nnnn2CCc2ccccc2)CC1,43*,-2,-3,-13,-4,
Fc1cccc(C2NCCc3[nH]cnc32)c1 (stereo not given),-7,-5,-5,-8,-12,
CN(C(=O)Oc1ccc(Cl)c2cccnc12)c1ccccc1,11,-18,30,5,-1,
CCn1nc(-c2ccccc2)nc2c(=O)n(C)c(=O)nc1-2,6,-7,69*,0,-5,G6PDH ctr=34;TbHK1 rescreen=38
CC1CCN(C(=O)CCl)CC1,9,-11,-6,6,0,
O=C1NC(=O)C(Cc2cccs2)C(=O)N1,27,78*,2,3,2,
Cc1sc2nc(COC(=O)Cc3ccccc3)[nH]c(=O)c2c1C,-1,-2,5,-4,-7,
O=c1[nH]c(=O)n(CCc2ccccc2)c(O)c1C=NC1CC1,12,3,4,3,-2,
CC(C(=O)c1c[nH]c2ccccc12)N1CCN(C(=O)c2ccco2)CC1 (stereo not given),13,3,-7,6,1,
Clc1ccc2c(N3CCNCC3)ccnc2c1,21,41*,-4,10,23,
CC[C@]12C=CCN3CCC4(c5cc(Br)c(OC)cc5N(C)C4[C@@](O)(C(=O)OC)[C@@H]1OC(C)=O)C32 (stereo not given in full),28,43*,5,21,28,
CCCCN1C(=O)NC(=O)C2(Cc3c(nc4ccccn4c3=O)N3CCc4ccccc4C32)C1=O (stereo not given),10,-1,1,5,45*,
O=C(O)c1ccc(N=Cc2c(O)n(Cc3ccc(F)cc3)c(=O)[nH]c2=O)cc1,41*,30,-12,31,32,
CN1CCN(c2nc(N)c(Br)c(Cl)n2)CC1,4,-4,-2,-1,1,
CCCC(C)C(=O)NC1CCSC1=O (stereo not given),-8,4,1,1,-13,
CN1CCN(c2ncnc(Cl)c2N)CC1,103*,33,5,30,1,
O=C(C1CC(c2ccc(F)cc2)=NO1)N1CCC2(CC1)OCCO2 (stereo not given),-3,-3,4,-10,-3,
Cc1ccccc1-n1c(C)nc2ccccc2c1=O,25,24,0,36,8,
COC(=O)C(O)(c1c(C)[nH]c2ccccc12)C(F)(F)F (stereo not given),12,0,5,6,2,
O=C1NC(=O)N(Cc2ccccc2Cl)C(=O)/C1=C/c1cccs1,39,50*,10,29,11,
